In article PMC3799977 (Toxicology and applied pharmacology, 2012):

Legend:
mouse RORα = target: T1, mouse RORα (Mus musculus, UniProt P51448); assay: CHO-K1 cell-based RORα reporter gene assay; conditions: for ROR activity (RORα): data not shown; for RORα inverse agonistic activity (in words): Fig. 2A; for RIC20 (20% relative inhibitory concentration), RORα assay: inverse agonistic activity, CHO-K1 cells, 24 hr
T1 sequence (P51448 1-467 isoform P51448-2): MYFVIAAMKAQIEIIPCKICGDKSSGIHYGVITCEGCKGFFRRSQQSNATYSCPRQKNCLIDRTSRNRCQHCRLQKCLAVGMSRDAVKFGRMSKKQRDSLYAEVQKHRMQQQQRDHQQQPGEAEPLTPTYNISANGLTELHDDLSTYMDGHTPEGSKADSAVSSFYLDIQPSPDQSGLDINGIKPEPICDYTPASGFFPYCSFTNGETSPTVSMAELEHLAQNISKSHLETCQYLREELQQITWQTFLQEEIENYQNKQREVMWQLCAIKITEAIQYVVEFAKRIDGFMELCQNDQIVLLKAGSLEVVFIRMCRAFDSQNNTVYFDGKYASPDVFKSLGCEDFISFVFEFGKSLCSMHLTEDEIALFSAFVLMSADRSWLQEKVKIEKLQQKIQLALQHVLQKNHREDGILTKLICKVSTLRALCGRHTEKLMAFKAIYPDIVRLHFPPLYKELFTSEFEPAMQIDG

mouse RORγ = target: T2, mouse RORγ (Mus musculus, UniProt P51450); assay: CHO-K1 cell-based RORγ reporter gene assay; conditions: for ROR activity (RORγ): data not shown; for RIC20 (20% relative inhibitory concentration), RORγ assay: inverse agonistic activity, CHO-K1 cells, 24 hr
T2 sequence (P51450 1-516): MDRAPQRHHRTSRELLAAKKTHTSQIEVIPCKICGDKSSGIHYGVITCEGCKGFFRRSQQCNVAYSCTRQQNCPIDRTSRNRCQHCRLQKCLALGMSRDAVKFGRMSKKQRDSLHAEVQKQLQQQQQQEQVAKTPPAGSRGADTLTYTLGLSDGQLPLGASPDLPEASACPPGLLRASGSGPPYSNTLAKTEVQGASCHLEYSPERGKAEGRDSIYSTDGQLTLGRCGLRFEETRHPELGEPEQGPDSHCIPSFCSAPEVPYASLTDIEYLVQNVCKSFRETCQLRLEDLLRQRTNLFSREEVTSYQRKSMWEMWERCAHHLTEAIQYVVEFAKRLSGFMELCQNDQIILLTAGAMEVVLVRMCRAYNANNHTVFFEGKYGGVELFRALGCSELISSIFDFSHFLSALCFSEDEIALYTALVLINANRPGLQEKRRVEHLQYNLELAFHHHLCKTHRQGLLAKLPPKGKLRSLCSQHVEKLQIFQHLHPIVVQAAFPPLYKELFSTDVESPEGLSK

[1] = tested on: IL-17A mRNA expression in mouse T lymphoma EL4 cells; assay: IL-17A mRNA expression in EL4 cells; format: cell-based; conditions: 6 h; for IL-17 gene expression, dose dependence: PMA/ionomycin-stimulated EL4 cells, 1, 3, 10 or 30 μM; for IL-17 mRNA expression, real-time PCR: highest dose 30 μM
Procedure, shortened: (§1)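 EL4 cells were plated at 2 × 10^6 cells/ml in RPMI-1640 with 10% FBS. Next day they were stimulated with PMA (5 ng/ml) plus ionomycin (1 μM) and given vehicle or 1, 3, 10 or 30 μM test compound at 37°C for 6 h. TRIzol RNA was reverse-transcribed and TaqMan real-time PCR run, normalized to β-actin. Results were expressed relative to stimulated vehicle (=1), mean ± SD, three experiments.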

[2] = tested on: IL-17A mRNA expression in EL4/shNC cells; assay: IL-17A mRNA expression in control shRNA EL4/shNC cells; format: cell-based, mouse; conditions: 10 μM, PMA/ionomycin
RORα = conditions: read-out: Ki, binding to RORα; ref Kumar et al. (2010); cited from earlier work
[3] = tested on: RORγ mRNA expression in EL4 cells; assay: RORγ mRNA expression in PMA/ionomycin-stimulated EL4 cells; format: cell-based, mouse; conditions: 6 h
[4] = tested on: RORα mRNA expression in EL4 cells; assay: RORα mRNA expression in PMA/ionomycin-stimulated EL4 cells; format: cell-based, mouse; conditions: 6 h
Procedure, shortened: as §1

[5] = tested on: IL-17A mRNA expression in EL4/shRorac cells; assay: IL-17A mRNA expression in RORα/γ-knockdown EL4/shRorac cells; format: cell-based, mouse; conditions: 10 μM, PMA/ionomycin, RORα/γ double knockdown
Procedure, shortened: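 EL4/shRorac, a stable RORα/RORγ double-knockdown clone, was made by electroporating a GFP/Neo U6 vector carrying Rora and Rorc shRNAs, then selecting in G418. EL4/shNC (nonsilencing shRNA) served as control. Cells received 10 μM test compound with or without PMA/ionomycin. IL-17 mRNA was measured by real-time RT-PCR, normalized to β-actin, and expressed relative to stimulated vehicle-treated EL4/shNC (=1). Mean ± SD, three experiments.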

CHO-K1 cells = assay: Cytotoxicity check by β-galactosidase activity in the reporter gene assays; format: cell-based, Chinese hamster; conditions: highest dose (30 μM)
[6] = PMA/ionomycin-stimulated EL4 cells
[7] = PMA/ionomycin-stimulated EL4 cells, 10 μM

CCCN(CCOc1c(Cl)cc(Cl)cc1Cl)C(=O)n1ccnc1 [prochloraz]
ROR activity (RORα) (mouse RORα): inactive | ROR activity (RORγ) (mouse RORγ): inactive

CCCC1COC(Cn2cncn2)(c2ccc(Cl)cc2Cl)O1 (stereo not drawn) [propiconazole]
ROR activity (RORα) (mouse RORα): inactive | ROR activity (RORγ) (mouse RORγ): inactive

CC(C)(C)C(O)C(Oc1ccc(-c2ccccc2)cc1)n1cncn1 (stereo not drawn) [bitertanol]
ROR activity (RORα) (mouse RORα): inactive | ROR activity (RORγ) (mouse RORγ): inactive

C=CCOC(Cn1ccnc1)c1ccc(Cl)cc1Cl (stereo not drawn) [Imazalil]
IL-17 gene expression, dose dependence [1]: inhibit IL-17 gene expression in a dose-dependent manner | IL-17 mRNA expression, real-time PCR [1, 6]: significantly suppressed IL-17 mRNAs | RORα inverse agonistic activity (in words) (mouse RORα): did not show almost any inverse agonistic activity | RIC20 (20% relative inhibitory concentration), RORα assay (mouse RORα): > 30 µM | RIC20 (20% relative inhibitory concentration), RORγ assay (mouse RORγ): 29 µM

CCCCC(O)(Cn1cncn1)c1ccc(Cl)cc1Cl (stereo not drawn) [Hexaconazole]
IL-17A mRNA expression, real-time PCR [1, 7]: significantly inhibited | IL-17 gene expression, dose dependence [1]: inhibit IL-17 gene expression in a dose-dependent manner | RORα inverse agonistic activity (in words) (mouse RORα): weak RORα inverse agonists | RIC20 (20% relative inhibitory concentration), RORα assay (mouse RORα): 21 µM | RIC20 (20% relative inhibitory concentration), RORγ assay (mouse RORγ): 3.2 µM

O=S(=O)(c1ccccc1)N(CC(F)(F)F)c1ccc(C(O)(C(F)(F)F)C(F)(F)F)cc1 [T0901317, N-(2,2,2-trifluoroethyl)-N-[4-(2,2,2-trifluoro-1-hydroxy-1-trifluoromethyl-ethyl)-phenyl]-benzene sulfonamide, reference compound]
IL-17A mRNA expression in EL4/shNC cells [2]: showed inhibitory effects on IL-17A mRNA expression | IL-17A mRNA expression, qualitative RT-PCR ([1]; PMA/ionomycin-stimulated EL4 cells, 0.1, 1, 10 μM, Fig. 4A): inhibited IL-17A mRNA expression in a dose-dependent manner | IL-17A mRNA expression, real-time PCR ([1]; PMA/ionomycin-stimulated EL4 cells, 0.1, 1, and 10 μM): significantly inhibited IL-17A mRNA expression | IL-17A gene expression in non-stimulated EL4 cells ([1]; no PMA/ionomycin stimulation, qualitative RT-PCR): neither T0901317 nor the vehicle induced the expression of IL-17A gene | Ki (RORα): […] | RORγ mRNA expression [3]: did not affect | RORα mRNA expression [4]: did not affect | IL-17 mRNA expression in EL4/shRorac cells [5]: also suppressed IL-17 mRNA expression | RORα agonistic activity (mouse RORα; CHO cell-based reporter gene assay): didn’t show any RORα/γ agonistic activity | RORα inverse agonistic activity (in words) (mouse RORα): weak RORα inverse agonists | cytotoxic effects based on β-galactosidase activity (CHO-K1 cells): except for the highest dose (30 μM)

Clc1ccc(CSC(Cn2cncn2)=Nc2ccc(Cl)cc2Cl)cc1 [Imibenconazole]
IL-17A mRNA expression in EL4/shNC cells [2]: showed inhibitory effects on IL-17A mRNA expression | IL-17A mRNA expression, real-time PCR [1, 7]: strongly suppressed IL-17A mRNA expression | IL-17 gene expression, dose dependence [1]: inhibit IL-17 gene expression in a dose-dependent manner | IL-17 mRNA expression in EL4/shRorac cells [5]: also suppressed IL-17 mRNA expression | RORα inverse agonistic activity (in words) (mouse RORα): weak RORα inverse agonists | RIC20 (20% relative inhibitory concentration), RORα assay (mouse RORα): 10 µM | RIC20 (20% relative inhibitory concentration), RORγ assay (mouse RORγ): 3.3 µM | cytotoxic effects based on β-galactosidase activity (CHO-K1 cells): except for the highest dose (30 μM)

CCCOC/C(=N\c1ccc(Cl)cc1C(F)(F)F)n1ccnc1 [Triflumizole]
IL-17A mRNA expression, real-time PCR [1, 7]: significantly inhibited | IL-17 gene expression, dose dependence [1]: inhibit IL-17 gene expression in a dose-dependent manner | RORα inverse agonistic activity (in words) (mouse RORα): weak RORα inverse agonists

CC(C)(C)C(=O)C(Oc1ccc(Cl)cc1)n1cncn1 (stereo not drawn) [triadimefon]
ROR activity (RORα) (mouse RORα): inactive | ROR activity (RORγ) (mouse RORγ): inactive

FC(F)C(F)(F)OCC(Cn1cncn1)c1ccc(Cl)cc1Cl (stereo not drawn) [Tetraconazole]
IL-17 gene expression, dose dependence [1]: inhibit IL-17 gene expression in a dose-dependent manner | IL-17 mRNA expression, real-time PCR [1, 6]: significantly suppressed IL-17 mRNAs | RORα inverse agonistic activity (in words) (mouse RORα): did not show almost any inverse agonistic activity | RIC20 (20% relative inhibitory concentration), RORα assay (mouse RORα): > 30 µM | RIC20 (20% relative inhibitory concentration), RORγ assay (mouse RORγ): 15 µM
